Measurements reported in ChEMBL document CHEMBL4390675, “Dopamine D4 Receptor-Selective Compounds Reveal Structure-Activity Relationships that Engender Agonist Efficacy” (J Med Chem, 2019).
Calls of active or inactive are those of the source. No cut-off for these calls is given here.

What was measured:
[1] = target: T1, D(3) dopamine receptor (Homo sapiens, UniProt P35462); test: Displacement of [3H]N-methylspiperone from human D3 receptor expressed in HEK293 cell membranes measured after 60 mins by scintillation counting method
T1 sequence (P35462 whole entry): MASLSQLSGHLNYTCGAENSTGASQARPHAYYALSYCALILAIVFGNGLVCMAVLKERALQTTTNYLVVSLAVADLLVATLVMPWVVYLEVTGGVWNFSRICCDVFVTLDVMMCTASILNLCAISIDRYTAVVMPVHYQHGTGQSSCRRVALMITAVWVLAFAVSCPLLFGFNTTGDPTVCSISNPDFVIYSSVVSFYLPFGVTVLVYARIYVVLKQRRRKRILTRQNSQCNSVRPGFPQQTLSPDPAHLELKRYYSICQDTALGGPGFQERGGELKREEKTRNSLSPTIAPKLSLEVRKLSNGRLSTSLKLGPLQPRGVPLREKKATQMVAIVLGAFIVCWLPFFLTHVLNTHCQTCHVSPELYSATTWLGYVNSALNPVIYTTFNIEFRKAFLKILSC
Outline: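 HEK293 cells stably expressing human D3R; membranes in EBSS buffer pH 7.4, stored at −80 °C. 20 μg protein/well with 0.4 nM [3H]N-methylspiperone (final), half-log dilutions in 30% DMSO, in triplicate. 60 min at room temperature, then GF/B filtration. Nonspecific binding with 10 μM (+)-butaclamol.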

[2] = target: T2, D(4) dopamine receptor (Homo sapiens, UniProt P21917); test: Displacement of [3H]N-methylspiperone from human D4.4 receptor expressed in HEK293 cell membranes measured after 60 mins by scintillation counting method
T2 sequence (P21917 whole entry): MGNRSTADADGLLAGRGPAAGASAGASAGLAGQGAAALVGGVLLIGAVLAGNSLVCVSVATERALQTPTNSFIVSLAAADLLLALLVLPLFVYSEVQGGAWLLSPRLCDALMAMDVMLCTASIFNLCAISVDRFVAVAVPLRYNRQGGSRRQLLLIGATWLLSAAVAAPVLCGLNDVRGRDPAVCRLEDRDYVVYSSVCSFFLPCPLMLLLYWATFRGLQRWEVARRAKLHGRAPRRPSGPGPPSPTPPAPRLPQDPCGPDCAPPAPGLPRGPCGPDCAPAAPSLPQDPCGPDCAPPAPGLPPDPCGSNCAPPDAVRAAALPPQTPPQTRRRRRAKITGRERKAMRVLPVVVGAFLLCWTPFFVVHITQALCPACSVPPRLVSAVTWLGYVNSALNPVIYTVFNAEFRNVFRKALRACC
Outline: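 Frozen HEK293 membranes stably expressing human D4.4R (30 μg/well) in EBSS-bicarbonate buffer, pH 7.4, were incubated with 0.4 nM [3H]N-methylspiperone and half-log compound dilutions (30% DMSO vehicle) for 60 min at room temperature. Nonspecific binding was defined by 10 μM (+)-butaclamol. Samples were filtered on GF/B filters and counted by scintillation.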

[3] = target: T3, D(2) dopamine receptor (Homo sapiens, UniProt P14416); test: Agonist activity at human D2L receptor expressed in CHOK1 cells assessed as inhibition of forskolin-induced cAMP accumulation measured after 30 mins by Eu-cAMP tracer based TR-FRET assay relative to dopamine; format: cell-based; conditions: 0.5 h
T3 sequence (P14416 whole entry): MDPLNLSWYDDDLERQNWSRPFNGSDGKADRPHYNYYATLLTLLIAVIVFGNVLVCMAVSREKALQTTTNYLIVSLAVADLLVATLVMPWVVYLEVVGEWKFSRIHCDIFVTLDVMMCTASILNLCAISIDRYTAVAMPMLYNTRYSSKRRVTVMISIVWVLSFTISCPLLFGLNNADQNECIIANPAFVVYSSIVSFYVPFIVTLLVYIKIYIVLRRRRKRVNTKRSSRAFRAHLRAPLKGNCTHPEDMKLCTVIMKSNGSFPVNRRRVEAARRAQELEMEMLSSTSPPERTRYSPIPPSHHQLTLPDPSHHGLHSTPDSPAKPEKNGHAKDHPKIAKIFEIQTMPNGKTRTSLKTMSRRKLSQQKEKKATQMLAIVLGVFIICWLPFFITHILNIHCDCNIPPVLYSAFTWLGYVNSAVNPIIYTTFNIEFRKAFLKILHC

[4] = target: T3, D(2) dopamine receptor; test: Antagonist activity at human D2L receptor expressed in CHOK1 cells assessed as suppression of dopamine-induced inhibition of forskolin-stimulated cAMP accumulation measured after 30 mins by Eu-cAMP tracer based TR-FRET assay relative to dopamine; format: cell-based; conditions: 0.5 h
[5] = target: T4, D(4) dopamine receptor (Homo sapiens) (UniProt P21917); test: Agonist activity at human D4 receptor expressed in CHOK1 cells assessed as inhibition of forskolin-induced cAMP accumulation measured after 30 mins by Eu-cAMP tracer based TR-FRET assay relative to dopamine; format: functional, cell-based
T4 sequence (whole entry): T2 sequence (P21917 whole entry)
Outline: (§1)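 LANCE Ultra TR-FRET cAMP assay in CHO-K1 cells stably expressing human D2R long isoform or D4R. Cells were plated in HBSS/5 mM HEPES/0.2 μM metabisulfite, then immediately given compound plus forskolin (10 μM final) for 30 min at room temperature. Eu-cAMP tracer and ULight-anti-cAMP were added for 2 h in the dark. Values are % of maximal dopamine signal, nonlinear regression of triplicate runs, n = 3–4.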

[6] = target: T2, D(4) dopamine receptor; test: Agonist activity at human D4 receptor expressed in CHOK1 cells assessed as inhibition of forskolin-induced cAMP accumulation measured after 30 mins by Eu-cAMP tracer based TR-FRET assay; format: functional, cell-based; outline: as §1
[7] = target: T4, D(4) dopamine receptor (Homo sapiens); test: Antagonist activity at human D4 receptor expressed in CHOK1 cells assessed as suppression of dopamine-induced inhibition of forskolin-stimulated cAMP accumulation measured after 30 mins by Eu-cAMP tracer based TR-FRET assay relative to dopamine; format: functional, cell-based; design: concentration or dose not given beside the values
[8] = target: T2, D(4) dopamine receptor; test: Antagonist activity at human D4 receptor expressed in CHOK1 cells assessed as suppression of dopamine-induced inhibition of forskolin-stimulated cAMP accumulation measured after 30 mins by Eu-cAMP tracer based TR-FRET assay; format: functional, cell-based
[9] = target: T3, D(2) dopamine receptor; test: Agonist activity at human D2L receptor expressed in CHOK1 cells assessed as induction of beta-arrestin recruitment measured after 90 mins by luminescence assay relative to control; format: cell-based
Outline: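 PathHunter enzyme-complementation assay in CHO-K1 cells stably expressing human D2R long isoform, seeded 2625 cells/well and incubated overnight. Compounds diluted in PBS with 0.2 μM sodium metabisulfite, tested at multiple concentrations, 90 min at 37 °C. Detection reagent then 45–60 min at room temperature, luminescence read. Normalized to maximal dopamine response. Nonlinear regression of triplicate runs, n = 3–4.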

[10] = target: T3, D(2) dopamine receptor; test: Antagonist activity at human D2L receptor expressed in CHOK1 cells assessed as inhibition of dopamine-induced beta-arrestin recruitment measured after 90 mins by luminescence assay; format: cell-based
Outline: (§2)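 Antagonist-mode PathHunter β-arrestin assay in CHO-K1 cells stably expressing human D2R long isoform or D3R, seeded overnight. Compound dilutions in PBS with 0.2 μM metabisulfite were co-incubated with an EC80 dopamine concentration for 90 min at 37 °C. Detection reagent was added for 45–60 min at room temperature, then luminescence was read. Values are % of dopamine EC80 response, from nonlinear regression of triplicate runs, n = 3–4.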

[11] = target: T1, D(3) dopamine receptor; test: Agonist activity at human D3 receptor expressed in CHOK1 cells assessed as induction of beta-arrestin recruitment measured after 90 mins by luminescence assay; format: cell-based
Outline: (§3)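 PathHunter enzyme-complementation assay in CHO-K1 cells stably expressing human D2R long isoform, D3R or D4R, seeded overnight in Ham's F12/10% FBS. Compounds were diluted in PBS with 0.2 μM sodium metabisulfite and applied at multiple concentrations for 90 min at 37 °C. Detection reagent was added for 45–60 min at room temperature, then luminescence was read. Values are % of maximal dopamine response, from nonlinear regression of triplicate runs, mean ± SEM, n = 3–4.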

[12] = target: T1, D(3) dopamine receptor; test: Antagonist activity at human D3 receptor expressed in CHOK1 cells assessed as inhibition of dopamine-induced beta-arrestin recruitment measured after 90 mins by luminescence assay; format: cell-based; outline: as §2
[13] = target: T4, D(4) dopamine receptor (Homo sapiens); test: Agonist activity at human D4 receptor expressed in CHOK1 cells assessed as induction of beta-arrestin recruitment measured after 90 mins by luminescence assay relative to control; format: cell-based; outline: as §3
[14] = target: T2, D(4) dopamine receptor; test: Agonist activity at human D4 receptor expressed in CHOK1 cells assessed as induction of beta-arrestin recruitment measured after 90 mins by luminescence assay; format: cell-based; outline: as §3
[15] = target: T4, D(4) dopamine receptor (Homo sapiens); test: Antagonist activity at human D4 receptor expressed in CHOK1 cells assessed as inhibition of dopamine-induced beta-arrestin recruitment measured after 90 mins by luminescence assay relative to control; format: cell-based; design: concentration or dose not given beside the values
[16] = target: T2, D(4) dopamine receptor; test: Antagonist activity at human D4 receptor expressed in CHOK1 cells assessed as inhibition of dopamine-induced beta-arrestin recruitment measured after 90 mins by luminescence assay; format: cell-based
[17] = target: T3, D(2) dopamine receptor; test: Agonist activity at human D2L receptor expressed in CHOK1 cells assessed as inhibition of forskolin-induced cAMP accumulation measured after 30 mins by Eu-cAMP tracer based TR-FRET assay; format: cell-based; outline: as §1
[18] = target: T3, D(2) dopamine receptor; test: Agonist activity at human D2L receptor expressed in CHOK1 cells assessed as induction of beta-arrestin recruitment measured after 90 mins by luminescence assay; format: cell-based; outline: as §3
[19] = target: T3, D(2) dopamine receptor; test: Antagonist activity at human D2L receptor expressed in CHOK1 cells assessed as inhibition of dopamine-induced beta-arrestin recruitment measured after 90 mins by luminescence assay relative to control; format: cell-based; outline: as §2
[20] = target: T1, D(3) dopamine receptor; test: Displacement of [3H](R)-(+)-7-OH-DPAT from human D3 receptor expressed in HEK293 cell membranes measured after 90 mins by scintillation counting method
Outline: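 Fresh HEK293 hD3R membranes (40 μg/well) in 50 mM Tris, 10 mM MgCl2, 1 mM EDTA, pH 7.4 were incubated with 0.5 nM [3H]-(R)-(+)-7-OH-DPAT and half-log compound dilutions in 30% DMSO for 90 min at room temperature. Nonspecific binding was defined with 10 μM (+)-butaclamol. Samples were filtered on PEI-soaked GF/B filters and counted by scintillation.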

[21] = target: T1, D(3) dopamine receptor; test: Agonist activity at human D3 receptor expressed in CHOK1 cells assessed as induction of beta-arrestin recruitment measured after 90 mins by luminescence assay relative to control; format: cell-based; outline: as §3
[22] = target: D(1A) dopamine receptor (Homo sapiens) (UniProt P21728); test: Agonist activity at D1 receptor (unknown origin) stably expressed in CHOK1 cells assessed as induction of beta-arrestin recruitment measured after 90 mins by luminescence assay; format: cell-based
Chain of D(1A) dopamine receptor (Homo sapiens) (P21728 whole entry): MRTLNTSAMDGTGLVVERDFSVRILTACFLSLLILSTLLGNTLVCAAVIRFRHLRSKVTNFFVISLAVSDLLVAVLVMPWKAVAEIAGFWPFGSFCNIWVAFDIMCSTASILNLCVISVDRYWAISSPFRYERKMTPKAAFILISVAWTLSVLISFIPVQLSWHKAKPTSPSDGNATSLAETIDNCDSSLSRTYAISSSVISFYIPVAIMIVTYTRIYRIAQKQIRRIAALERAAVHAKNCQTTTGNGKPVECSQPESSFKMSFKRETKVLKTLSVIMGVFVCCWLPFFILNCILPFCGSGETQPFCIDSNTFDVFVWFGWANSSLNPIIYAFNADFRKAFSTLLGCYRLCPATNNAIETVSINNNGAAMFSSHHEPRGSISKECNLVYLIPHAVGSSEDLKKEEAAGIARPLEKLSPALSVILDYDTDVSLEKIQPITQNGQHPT

[23] = target: D(1B) dopamine receptor (Homo sapiens) (UniProt P21918); test: Agonist activity at D5 receptor (unknown origin) stably expressed in CHOK1 cells assessed as induction of beta-arrestin recruitment measured after 90 mins by luminescence assay; format: cell-based
Chain of D(1B) dopamine receptor (Homo sapiens) (P21918 whole entry): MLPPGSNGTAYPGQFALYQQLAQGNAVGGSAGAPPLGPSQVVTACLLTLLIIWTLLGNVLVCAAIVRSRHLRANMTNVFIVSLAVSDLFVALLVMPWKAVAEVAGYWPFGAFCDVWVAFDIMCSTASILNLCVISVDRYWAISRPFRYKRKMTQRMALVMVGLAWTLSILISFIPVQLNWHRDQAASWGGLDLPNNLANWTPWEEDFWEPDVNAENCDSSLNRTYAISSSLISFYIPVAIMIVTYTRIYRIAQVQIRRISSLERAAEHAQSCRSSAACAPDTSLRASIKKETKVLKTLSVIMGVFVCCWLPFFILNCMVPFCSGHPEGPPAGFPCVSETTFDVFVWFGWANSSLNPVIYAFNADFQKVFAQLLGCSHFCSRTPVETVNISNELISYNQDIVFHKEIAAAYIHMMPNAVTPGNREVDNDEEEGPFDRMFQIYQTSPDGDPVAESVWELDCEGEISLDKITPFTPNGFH

[24] = target: D(1A) dopamine receptor (Homo sapiens) (UniProt P21728); test: Antagonist activity at D1 receptor (unknown origin) stably expressed in CHOK1 cells assessed as inhibition of dopamine-induced beta-arrestin recruitment measured after 90 mins by luminescence assay; format: cell-based
[25] = target: D(1B) dopamine receptor (Homo sapiens) (UniProt P21918); test: Antagonist activity at D5 receptor (unknown origin) stably expressed in CHOK1 cells assessed as inhibition of dopamine-induced beta-arrestin recruitment measured after 90 mins by luminescence assay; format: cell-based

Structure (SMILES) | Ki [1] | Ki [2] | Emax [3] | inhibition (INH) [4] | EC50 ([6]; read-out: EC50) | IC50 [8] | Emax [9] | IC50 [10] | EC50 ([11]; read-out: EC50) | IC50 [12] | IC50 ([16]; read-out: IC50) | EC50 [17] | EC50 [6] | EC50 [18] | INH [19] | EC50 [11] | EC50 [14] | other results
O=C(CN1CCN(c2ccccn2)CC1)Nc1cccnc1 | > 50 µM | 6.41 µM | 38.6% | 100% | 1.07 µM | 86.5 µM | 21.3% | Not Active | 2.8 µM | Not Active | 25.8 µM | – | – | – | – | – | – | Emax [5]: 47.3%; inhibition [7]: 100%; Emax [13]: 19%; EC50 ([14]; read-out: EC50): 2.66 µM; inhibition [15]: 100%
O=C(CN1CCN(c2ccccn2)CC1)Nc1cncnc1 | > 50 µM | 39.3 µM | – | 98.1% | – | > 100 µM | – | Not Active | – | Not Active | – | Not Active | Not Active | Not Active | Not Active | Not Active | Not Active | IC50 [16]: Not Active
O=C(CN1CCN(c2ccc(Cl)cn2)CC1)Nc1cccnc1 | > 50 µM | 5 µM | – | 100% | – | 40 µM | – | Not Active | – | Not Active | 23.4 µM | Not Active | Not Active | Not Active | Not Active | Not Active | Not Active | –
Cc1cccc(NC(=O)CCN2CCC(c3ccccn3)CC2)c1 | 3.04 µM | > 10 µM | 83.1% | – | 0.349 µM | 6.34 µM | 48.9% | – | 0.97 µM | – | 3.8 µM | – | – | – | 72.1% | – | Not Active | Ki [20]: 0.51 µM; Emax [21]: 55.4%; IC50 ([12]; read-out: IC50): > 50 µM; Activity [22]: inactive; Activity [23]: inactive; inhibition [24]: inactive; inhibition [25]: inactive
